Assay outcomes: PubChem, several laboratories
The list is not random: actives were taken first. Their share in the collection is about 1.7%.
APJ agonist = activates the human apelin receptor APJ; CHO-K1 APJ PathHunter beta-arrestin, luminescence; 0% DMSO wells, 100% apelin; AID 2520; 330,000 tested, 0.11% active; activation, % at 20 µM;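 active means activation more than six SD over the plate average, tested at 20 µM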
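Test system – PathHunter CHO-K1 APJ (AGTRL-1) beta-arrestin reporter cells · Input – 1000 cells/well · Compound – single test compound dose, 20 µM final, 1% DMSO · Times – compound stimulation 90 min at 25 °C, detection 60 min · Technique – beta-gal luminescence · Read-out basis – APJ–arrestin association signal · Control set – negative DMSO alone, positive Apelin-13 at 10 nM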
APJ antag = blocks the human apelin receptor APJ | P35414 | CHO-K1 APJ beta-arrestin complementation, luminescence | inhibition, % at 20 µM | 330,000 tested, 0.32% active;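 active means inhibition above about 40% at 20 µM, limit read from the data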;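 further: cells challenged with 10 nM apelin-13 agonist together with compound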
CXCR6 inh = inhibitors of human CXCR6 receptor. CHO-K1 PathHunter CXCR6 beta-arrestin, luminescence. O00574. 360,000 tested, 0.36% active. AID 602244. inhibition, % at 20 µM; in the data active means inhibition above about 34%, passing the limit was not always enough;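 further: antagonist mode with CXCL16 agonist at 10 nM final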
PfGluPho inh = PfG6PD (Plasmodium falciparum) enzyme inhibition; 350,000 tested, 0.78% active; inhibition, % at 20 µM; PfGluPho enzyme, NADPH resazurin-diaphorase fluorescence;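 active means inhibition reaching at least a set limit at 20 µM in the primary screen, cut at about 59% in these data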
Beta2AR agonist = human beta-2 adrenergic receptor agonism by FAP; P07550; Am2.2-beta2AR cells, FAP receptor internalization, flow cytometry; response, % (no concentration beside the values); 340,000 tested, 0.43% active; AID 504454;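 active means response above a set limit, near 3 SD of response in nonfluorescent compounds, cut at about 42% in these data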
Target sequence (P07550 whole entry, looked up): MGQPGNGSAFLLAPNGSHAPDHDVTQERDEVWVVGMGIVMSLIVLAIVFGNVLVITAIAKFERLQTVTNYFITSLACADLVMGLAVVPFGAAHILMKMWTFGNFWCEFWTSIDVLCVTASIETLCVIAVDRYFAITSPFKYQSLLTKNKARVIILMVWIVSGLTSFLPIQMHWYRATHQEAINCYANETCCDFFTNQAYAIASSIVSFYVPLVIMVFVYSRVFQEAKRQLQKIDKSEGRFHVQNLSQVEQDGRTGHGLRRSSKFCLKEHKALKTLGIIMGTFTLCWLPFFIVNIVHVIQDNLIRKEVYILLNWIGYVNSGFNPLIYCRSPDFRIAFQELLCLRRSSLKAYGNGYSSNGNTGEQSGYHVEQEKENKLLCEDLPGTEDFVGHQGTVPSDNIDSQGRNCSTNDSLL
CCR6 antagonist = blocks CCL20-driven beta-arrestin recruitment at human CCR6; AID 493098; 340,000 tested, 0.49% active; CHO-K1 CCR6 PathHunter beta-arrestin, luminescence, CCL20-stimulated; inhibition, % at 20 µM;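 active means compounds whose inhibition of the agonist-driven luminescence signal at 20 µM reaches about 50%, limit read from the data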;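 further: cells stimulated with CCL20 at 14 nM final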
B2AR ag CP1 = activates human beta-2 adrenergic receptor | 1,100 tested, 25% active | percent response (surface receptor), % at 10 µM | AID 540358 | shares compounds with Beta2AR agonist | Am2.2-beta2AR cells, FAP surface receptor, flow cytometry; active compounds read low;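 active means surface receptor percent response at or below 58%, roughly 3 SD from nonfluorescent compounds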
FAP fluor counter = flagged in Am2.2 fluorescence counterscreen for beta-2AR agonists | shares compounds with Beta2AR agonist | Am2.2 cells, FAP fluorogen flow cytometry; active compounds read low | calls only at 10 µM | 1,100 tested, under 10 active;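 active means percent response below a set limit in fluorescence channel 1 and below 50% in channel 8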
Large screens that a line does not name were inactive (follow-up assays come after a bar, where shown); ! = not confirmed by another sample.

COc1ccc(N2CCN(C(=O)c3oc4c(c3C)C(=O)CCC4)CC2)cc1	none
CC(Oc1ccc(Cl)cc1Cl)c1nc(-c2ccc(NC(=O)c3ccco3)cc2)no1 (stereo unspecified)	Beta2AR agonist 66.3 | B2AR ag CP1 inactive | FAP fluor counter inactive
O=C(NNc1c2ccccc2nc2ccccc12)c1ccc(O)cc1O	none
COc1ccc2c(CC(=O)OCc3nc4ccsc4c(=O)[nH]3)coc2c1	none
COc1cc(CN2CCC(C(=O)NC(c3ccc(-c4ccccc4)cc3)c3cnccn3)CC2)cc(OC)c1 (stereo unspecified)	none (no result: APJ agonist, APJ antag, PfGluPho inh, Beta2AR agonist, CCR6 antagonist)
CCOC(=O)CSCC(=O)N1CCC(Cc2ccccc2)CC1	Beta2AR agonist 65.6 | B2AR ag CP1 inactive | FAP fluor counter inactive
Cc1ccc(NC(=O)c2ccc(N3CCOCC3)c([N+](=O)[O-])c2)cc1S(=O)(=O)N1CCOCC1	Beta2AR agonist 48.8 | B2AR ag CP1 20.2 | FAP fluor counter inactive
CCN(CC)S(=O)(=O)c1ccc(N2CCCC2)c(NC(=O)C2=NN(c3ccccc3)C(=O)CC2)c1	Beta2AR agonist 47.3 | B2AR ag CP1 inactive | FAP fluor counter inactive
Cc1ccn2c(Cc3ccccc3)c(-c3ccccc3)nc2c1	none (no result: APJ agonist, APJ antag, Beta2AR agonist, CCR6 antagonist)
COc1ccc(CNCCC(c2ccc(OC(C)C)cc2)c2ccccc2OC)cc1OC (stereo unspecified)	none | B2AR ag CP1 inactive | FAP fluor counter inactive
NC(=S)N/N=C/c1ccccc1	none
CN(C(=O)CSc1nc(-c2ccc(C(C)(C)C)cc2)c(C#N)c(=O)[nH]1)C1CCCCC1	none | B2AR ag CP1 inactive | FAP fluor counter inactive
O=C(CNC(=O)N1CC(=O)Nc2ccccc21)Nc1ccccc1F	Beta2AR agonist 42.3 | B2AR ag CP1 inactive | FAP fluor counter inactive
CC1CC(C)(C)C2=NCCN21 (stereo unspecified)	none (no result: APJ agonist, APJ antag, Beta2AR agonist, CCR6 antagonist)
O=C(COc1ccc(S(=O)(=O)N2CCOCC2)cc1)Nc1ccccc1C(F)(F)F	none | B2AR ag CP1 inactive | FAP fluor counter inactive
CCOc1cc(-c2nc3ccccn3c2NCC2CCCO2)ccc1O (stereo unspecified)	none | B2AR ag CP1 29.8 | FAP fluor counter inactive
CCOc1ccccc1CNC(=O)C1CCN(c2nnc(C)c3c(C)n(-c4ccc(C)cc4)nc23)CC1	Beta2AR agonist 52.6 | B2AR ag CP1 24.5 | FAP fluor counter inactive
Cc1c(-n2c(O)c(C3=c4ccccc4=NC3=O)sc2=O)c(=O)n(-c2ccccc2)n1C	none
COc1ccccc1C(CCNCc1ccccc1)c1ccc(OC(C)C)cc1 (stereo unspecified)	none | B2AR ag CP1 inactive | FAP fluor counter inactive
COc1ccc(CCC(=O)OCC(=O)N(CC(C)C)c2c(N)n(Cc3ccccc3)c(=O)[nH]c2=O)cc1	none
COc1ccc(Cl)cc1C(=O)N1CCN(c2ccccn2)CC1	Beta2AR agonist 51.6 | B2AR ag CP1 inactive | FAP fluor counter inactive
Fc1ccc([C@@H]2CCNC[C@H]2COc2ccc3c(c2)OCO3)cc1	Beta2AR agonist 44.5! | B2AR ag CP1 inactive | FAP fluor counter inactive
NS(=O)(=O)c1ccc(CNc2nc(-c3cccnc3)nc3ccccc23)cc1	none | B2AR ag CP1 inactive | FAP fluor counter inactive
COc1ccc(CCNS(=O)(=O)CCNC(=O)c2ccc3c(c2)OCO3)cc1OC	none
CCC(C)(C)NC(=O)C(c1ccc(OC)cc1)N(Cc1ccccc1)C(=O)CCC(=O)Nc1cc(C)on1 (stereo unspecified)	Beta2AR agonist 62 | B2AR ag CP1 inactive | FAP fluor counter inactive
CCC1(c2ccccc2)NC(=O)N(CC(=O)N(C)Cc2c(F)cccc2Cl)C1=O (stereo unspecified)	Beta2AR agonist 82.4 | B2AR ag CP1 inactive | FAP fluor counter inactive
CC(C)(C)NC(=O)NC(=O)CN1CCN(S(=O)(=O)c2ccc3c(c2)CCCC3)CC1	none
O=C1ON=C(c2ccccc2)/C1=C/c1cccnc1	none (no result: APJ agonist, APJ antag) | B2AR ag CP1 inactive | FAP fluor counter inactive
CCC(CC)C(=O)Nc1cc(OC)c(OC)cc1C(=O)O	Beta2AR agonist 92.4 | B2AR ag CP1 inactive | FAP fluor counter inactive
O=c1oc2ccccc2cc1-c1nc2ccccc2o1	none
O=C(COc1ccc(S(=O)(=O)N2CCCCC2)cc1)Nc1ccccc1F	none | B2AR ag CP1 inactive | FAP fluor counter inactive
CN(CC(=O)Nc1ccccc1Br)C(=O)c1cccn1C	none
COc1ccccc1N1CCN(C(=O)CN(C)S(=O)(=O)c2cc(C)ccc2OC)CC1	none | B2AR ag CP1 inactive | FAP fluor counter inactive
Cc1ccc(S(=O)(=O)N2CCOCC2)cc1NC(=O)c1ccc(F)cc1F	none
CC(C)c1nc2sc3c(NCc4ccccc4)ncnc3c2c2c1COC(C)(C)C2	none | B2AR ag CP1 inactive | FAP fluor counter inactive
O=c1c2ccccc2nc2oc3ccccc3n12	none
CC(C)(C)OC(=O)N1CC2(CCCCC2)CC1Cc1ccc(C(F)(F)F)cc1 (stereo unspecified)	none (no result: APJ agonist, APJ antag, Beta2AR agonist, CCR6 antagonist) | B2AR ag CP1 inactive | FAP fluor counter inactive
Cc1nn(Cc2ccccc2)c(C)c1C(=O)NCC(c1cccs1)N1CCOCC1 (stereo unspecified)	Beta2AR agonist 62.9 | B2AR ag CP1 inactive | FAP fluor counter inactive
COCCc1ncc(CN2CCC(C(=O)Nc3ccc(-n4cccn4)cc3)CC2)cn1	Beta2AR agonist 49.8 | B2AR ag CP1 29.8 | FAP fluor counter inactive
CCOC(=O)C1c2cccc(O)c2CCN1C(C)=O (stereo unspecified)	none (no result: APJ agonist, APJ antag, Beta2AR agonist, CCR6 antagonist)
CCOc1ccc(CNC(=O)C2CCN(c3nnc(C)c4c(C)n(-c5ccc(C)cc5)nc34)CC2)cc1	Beta2AR agonist 54.9 | B2AR ag CP1 inactive | FAP fluor counter inactive
O=c1[nH]c(=O)n(Cc2ccc(Oc3ccccc3)cc2)cc1Br	none (no result: PfGluPho inh, CCR6 antagonist)
CCOC(=O)c1nnn(-c2nonc2N)c1CN1CCCC1	none
Fc1ccc(CNc2nc(-c3cccnc3)nc3ccccc23)cc1	none | B2AR ag CP1 inactive | FAP fluor counter inactive
O=C1CN(C(=O)COC(=O)/C=C/c2ccc(S(=O)(=O)N3CCOCC3)cc2)c2ccccc2N1	none
CCCN(C(=O)c1cc(S(=O)(=O)N2CCCCCC2)ccc1OC)C1CCS(=O)(=O)C1 (stereo unspecified)	none
CC(C)Oc1ccccc1/C=N/NC(=O)C1CC1	none
COc1ccc(C(=O)C(CCCCC(CN(C)C)C(=O)c2ccc(OC)cc2)CN(C)C)cc1 (stereo unspecified)	none
O=c1c2ccccc2sc2ccc(C#CC3(O)CCCCC3)cc12	none
